Bioassay records from PubChem BioAssay.
STAT1 inh-1 – reduces IFN-gamma driven STAT1 reporter signal; NIH 3T3 STAT1-luciferase reporter, luminescence; inhibition, % at 5.5 µM; hit rate 0.35% among 200,000; AID 920;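 active = inhibition above a set limit, the mean inhibition across all tested compounds plus 3 SD, cut at about 34% in these data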;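 note: 0% = IFN-gamma with DMSO and 100% = IFN-gamma with 300 µM nifuroxazide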
STAT3 act-1 – activators of IL-6 induced STAT3 signaling; U3A cells, IL-6 STAT3-luciferase reporter, luminescence; 100% = signal with IL-6 EC80 alone; activation (% of control), % at 5.6 µM; hit rate 0.91% among 190,000; AID 871;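 active = activation above the screen-wide mean of compound activation plus 3 SD, cut at about 130% in these data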;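 note: 0% = background luminescence of wells with medium and substrate only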
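Assay system – human STAT1-deficient U3A cells with stable STAT3-luciferase reporter · Also added – IL-6 (33 ng/mL) · Schedule – compound 1 h, then IL-6 6 h at 37 °C · Technique – reporter luminescence signal · Evaluation – % activation versus median of IL-6-stimulated wells · Benchmarks – IL-6-only wells as 100% reference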
C8 TRAIL sens – caspase-8 TRAIL sensitization; AID 624354; inhibition (viability loss, TRAIL sensitization), % at 10 µM; NB7+C8 cells + TRAIL, ATPlite viability luminescence; hit rate 1% among 360,000;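 active = compounds causing at least 50% loss of cell viability in the single-dose screen, relative to plate controls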
PPC-1+TRAIL kill – PPC-1 cancer cell killing with TRAIL present. PPC-1 cells + TRAIL, ATPLite viability luminescence. cell killing (% activity), % at 4 µM or 5 µM. AID 1443. hit rate 0.41% among 220,000;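 active = cell killing above 50% in the first pass at 4 µM, then a duplicate retest at 5 µM averaging 50% or more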;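 note: plate controls were cells with TRAIL plus DMSO for no effect and medium-only wells lacking cells for full effect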
STAT3 blocker – inhibitors of IL-6 induced STAT3 signaling | U3A cells, IL-6 STAT3-luciferase reporter, luminescence; host cell line lacks STAT1 | inhibition, % at 5.5 µM | hit rate 0.89% among 190,000 | AID 862;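 active = inhibition above the mean inhibition across all screened compounds plus 3 SD, cut at about 44% in these data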;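 note: 0% = DMSO only wells and 100% = 100 µM nifuroxazide control wells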
HSP90 refold inh – HSP90 refolding inhibition in rabbit reticulocyte lysate | hit rate 0.91% among 290,000 | luciferase refolding luminescence, 3 h | inhibition, % at 5.6 µM;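 active = inhibition above the screen-wide mean plus 3 SD, computed separately per campaign, cut at about 16% in these data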;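 note: 0% = DMSO wells and 100% = 60 µM geldanamycin wells; inhibitors lower the luminescence because luciferase stays unfolded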
STAT3 act-2 – STAT3 activation, confirmation assay; shares compounds with STAT3 act-1; U3A STAT3-luciferase reporter, IL-6 potentiation, luminescence; U3A cells lack STAT1; 100 means same as IL-6 alone; potentiation (% of control), % at 5.7 µM; hit rate 64% among 1,200;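 active = percent activation of the STAT3 luciferase reporter above a set limit taken from the earlier primary screen, cut at about 130% in these data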;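 note: 0% = background signal of medium plus substrate and 100% = median of IL-6 with DMSO wells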
NFkB act 2 – activates NF-kappaB, counter-screen to STAT3 activators; shares compounds with STAT3 act-1; human cells, NF-kappaB reporter activation; activation (% of control), % at 5.7 µM; hit rate 11% among 1,200; in the data active = activation above about 120%;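 note: reporter induced by TNF-alpha stimulation; 100% = median of stimulated DMSO wells and 0% = no signal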
STAT1 act STAT3c – STAT1 activation in STAT3 activator counter-screen; shares compounds with STAT3 act-1; NIH 3T3 STAT1-luciferase reporter, IFN-gamma, luminescence; activation (% of control), % at 5.7 µM; hit rate 13% among 1,200;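 active = activation above the solvent-only control well mean plus 3 SD, set per screening run, cut at about 120% in these data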;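 note: 100% = IFN-gamma with DMSO median signal so 100% means no change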
STAT1 inh-2 – STAT1 inhibition, confirmation assay; inhibition, % at 5.5 µM; hit rate 55% among 200; NIH 3T3 STAT1-luciferase reporter, IFN-gamma, luminescence; shares compounds with STAT1 inh-1;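 active = triplicate mean inhibition exceeding the hit cutoff computed for the primary STAT1 screen, cut at about 35% in these data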;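 note: 0% = DMSO with IFN-gamma and 100% = 300 µM nifuroxazide with IFN-gamma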
NFkB inh STAT1ct – inhibits NF-kappaB, counter-screen to STAT1 inhibitors; shares compounds with STAT1 inh-1; HEK293T NF-kB luciferase reporter, TNF-alpha induced, luminescence; inhibition, % at 5.7 µM; hit rate 30% among 200; AID 1303;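 active = inhibition above the mean of solvent-only control wells plus 3 SD of those wells, cut at about 15% in these data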;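 note: 0% = DMSO with TNF-alpha and 100% = MG-132 control with TNF-alpha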
STAT3 inh 2 – inhibits STAT3, counter-screen to STAT1 inhibitors | U3A cells, IL-6 STAT3 luciferase reporter, luminescence; cells lacking STAT1 | inhibition, % at 5.7 µM | shares compounds with STAT1 inh-1 | hit rate 20% among 200 | AID 1310;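 active = inhibition above the mean of solvent-only control wells plus 3 SD, set per campaign, cut at about 25% in these data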;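 note: 0% = IL-6 plus DMSO and 100% = IL-6 plus nifuroxazide control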
HSP90 inh confirm – HSP90 inhibition, confirmation assay | hit rate 64% among 2,300 | shares compounds with HSP90 refold inh | inhibition, % at 5.9 µM | rabbit reticulocyte lysate, luciferase refolding luminescence, 3 h; in the data active = inhibition above about 18%;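 note: 0% = vehicle wells and 100% = reference inhibitor wells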
FLuc counter – blocks native firefly luciferase in HSP90 counter-screen. inhibition, % at 5.9 µM. AID 1847. hit rate 48% among 2,300. purified native firefly luciferase, luminescence. shares compounds with HSP90 refold inh;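 active = inhibition above the mean inhibition of all tested sample wells plus 3 SD, cut at about 10% in these data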;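 note: 0% = DMSO with luciferase and 100% = wells lacking luciferase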
Target sequence (P08659 whole entry, looked up): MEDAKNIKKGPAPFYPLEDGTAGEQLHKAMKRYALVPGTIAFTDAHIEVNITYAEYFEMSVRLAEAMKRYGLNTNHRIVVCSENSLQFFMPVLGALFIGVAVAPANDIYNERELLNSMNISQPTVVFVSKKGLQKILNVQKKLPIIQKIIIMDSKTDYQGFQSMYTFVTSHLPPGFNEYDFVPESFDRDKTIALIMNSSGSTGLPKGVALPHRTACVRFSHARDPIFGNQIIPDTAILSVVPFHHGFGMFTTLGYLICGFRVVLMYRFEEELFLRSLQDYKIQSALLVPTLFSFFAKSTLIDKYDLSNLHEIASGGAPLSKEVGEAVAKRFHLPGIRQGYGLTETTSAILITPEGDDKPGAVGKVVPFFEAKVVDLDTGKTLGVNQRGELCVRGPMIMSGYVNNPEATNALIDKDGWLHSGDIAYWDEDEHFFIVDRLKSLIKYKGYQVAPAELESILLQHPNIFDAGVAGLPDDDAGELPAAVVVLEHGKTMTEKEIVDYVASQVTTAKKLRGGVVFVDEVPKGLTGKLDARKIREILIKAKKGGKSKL
Numbers without * were called inactive; / = no result shown. The list is not random: actives were taken first. Their share in the collection is about 2.3%.

SMILES | STAT1 inh-1 | STAT3 act-1 | C8 TRAIL sens | PPC-1+TRAIL kill | STAT3 blocker | HSP90 refold inh | STAT1 inh-2 | NFkB inh STAT1ct | STAT3 inh 2 | others
Cc1cccc(N(Cc2ccccc2)C(=O)CCl)c1 | 35.4* | 72.2 | 96.4* | 6.6 | 37.0 | 0.1 | 29.4 | 12.5 | 28.6*
COc1ccc(-n2c(SCc3cccnc3)nc3c(c2=O)SCC3)cc1OC | 44.5* | 94.4 | -2.3 | 33.5 | 8.3 | -1.3 | 34.7* | 10.2 | -23.1
COC(=O)C[C@@H]1CC[C@H](NC(=O)c2ccccc2)[C@@H](CO)O1 | / | / | -7.6 | / | / | / | / | / | /
CN1c2ccccc2C(O)=C(C(=S)Nc2ccc(Cl)cc2)S1(=O)=O | 8.8 | 101.0 | 14.0 | 6.2 | 4.6 | 5.6 | / | / | /
CC(NC(=S)NC(=O)c1ccccc1)c1ccccc1 (centres undefined) | / | / | 5.7 | / | / | / | / | / | /
O=C(O)CCC(=O)Nc1ccc(SSc2ccc(NC(=O)CCC(=O)O)cc2)cc1 | / | / | 4.6 | / | / | 3.1 | / | / | /
CCOC(=O)C1CCN(CC(=O)Nc2c(C(=O)OC)[nH]c3ccc(Cl)cc23)CC1 | 36.8* | 69.8 | 27.4 | 13.0 | 40.4 | 1.0 | 32.9 | 2.9 | 28.9*
Cn1nnnc1Sc1ncnc2scc(-c3ccccc3)c12 | 43.9* | 112.5 | 0.0 | -0.7 | -7.9 | 3.1 | 49.4* | -6.8 | -12.3
COc1ccccc1NC(=O)CSc1nnnn1-c1ccccc1F | / | / | -0.7 | / | / | -2.0 | / | / | /
CCOc1ccccc1OCc1nn2c(COc3ccccc3)nnc2s1 | 6.6 | 112.5 | -3.5 | -13.6 | -14.7 | 0.4 | / | / | /
Cc1cc(C)cc(NC(=O)CSc2nc3ccncc3[nH]2)c1 | 1.4 | 92.5 | 3.2 | 18.5 | 17.2 | 5.6 | / | / | /
O=C(O)CSc1nnc(COc2cccc3cccnc23)n1-c1ccc(Cl)cc1 | 0.7 | 105.4 | -5.2 | -2.7 | 0.1 | -2.1 | / | / | /
CCOC(=O)N1CCN(c2ncnc3c2[nH]c2ccc(F)cc23)CC1 | 54.2* | 72.8 | 31.0 | 10.5 | 34.3 | -0.3 | 61.0* | 19.0* | 36.9*
COc1cc(/C=C/C(=O)OCC(=O)NC(=O)NC(C)C)cc(S(=O)(=O)N2CCc3ccccc32)c1OC | 58.8* | 91.5 | -8.3 | 8.3 | 12.7 | 1.3 | 45.7* | 17.8* | -3.7
Cc1ccc(/C=C2\SC(=S)N(CCCC(=O)Nc3ccccn3)C2=O)cc1 | 38.4* | 64.5 | 9.7 | 19.7 | 43.3 | 33.5* | 40.1* | 44.5* | 46.0* | HSP90 inh confirm=38.5*;FLuc counter=-17.7
NC(=O)N/N=C/c1ccc(-c2ccc([N+](=O)[O-])cc2)o1 | / | / | -1.0 | 21.5 | / | 1.6 | / | / | /
COc1ccc(-c2cc(C(F)(F)F)nc(S(=O)(=O)CCCC(=O)Nc3cccnc3Cl)n2)cc1OC | 43.8* | 99.5 | 21.7 | -4.8 | 4.1 | 0.8 | 37.6* | 4.7 | -8.2
CCOc1cc(C(=O)N/N=C/C(Br)=C/c2ccccc2)cc(OCC)c1OCC | 3.2 | 110.1 | -14.0 | 16.9 | -13.6 | 0.8 | / | / | /
COc1ccc(N2C(=O)CCC(C(=O)N(C)CCc3ccccn3)C2c2ccc(OC)c(OC)c2)cc1 (centres undefined) | -0.5 | 102.0 | 5.8 | 20.1 | -0.2 | -0.1 | / | / | /
O=C(NC(=S)NC(c1ccccc1)c1ccncc1)c1ccccc1 (centres undefined) | 62.1* | 85.5 | 5.5 | 22.7 | 19.7 | 4.7 | 56.7* | 20.1* | 10.1
O=[N+]([O-])c1ccc(Cl)c(S(=O)(=O)Nc2ccc(-c3ccc(N4CCOCC4)nn3)cc2)c1 | / | / | 7.4 | / | / | / | / | / | /
O=C(O)c1cccc(N/N=C/c2cccs2)c1 | 60.0* | 82.8 | 7.0 | 32.8 | 22.1 | 51.7* | 43.4* | 79.4* | -24.0
CCCn1nc(C(=O)OCC(=O)c2c(N)n(C)c(=O)n(C)c2=O)c2ccccc2c1=O | 48.6* | 92.3 | 19.0 | -8.2 | 14.4 | -3.5 | 30.6 | 3.8 | -2.2
CCOC(=O)N1CCN(c2ncnc3c2[nH]c2ccc(OC)cc23)CC1 | 53.2* | 91.1 | -24.0 | 17.5 | 17.4 | 9.6 | 44.0* | 20.8* | -23.9
Cc1nc(NC(=O)c2ccco2)sc1-c1csc(Nc2ccc(Cl)cc2)n1 | 1.8 | 145.5* | 19.1 | 13.6 | -56.4 | 18.6* | / | / | / | STAT3 act-2=123.8;NFkB act 2=102.2;STAT1 act STAT3c=100.7;HSP90 inh confirm=5.3;FLuc counter=-23.6
SMILES | STAT1 inh-1 | STAT3 act-1 | C8 TRAIL sens | PPC-1+TRAIL kill | STAT3 blocker | HSP90 refold inh | STAT1 inh-2 | NFkB inh STAT1ct | STAT3 inh 2 | others
CC1(C)Cc2c(ccc3ccccc23)C2=C(C(=O)N3CCCC3)C(=O)C(=O)N21 | 41.1* | 96.4 | -8.7 | 13.9 | 5.6 | -2.7 | 40.5* | 4.8 | 0.5
Cn1c(C(=O)NCc2ccc3c(c2)OCO3)cc2sccc21 | -4.8 | 94.8 | 2.2 | -1.6 | 8.6 | 0.0 | / | / | /
CC1=NC(=O)C(N=Nc2ccccc2C(=O)O)N1c1ccccc1 (centres undefined) | 64.9* | 103.3 | 4.6 | 0.1 | -0.4 | 3.2 | 49.5* | 15.8* | -8.5
O=c1c2ccccc2nc(COc2ccccc2)n1/N=C/c1cn[nH]c1-c1ccccc1 | -10.5 | 90.9 | 5.2 | 16.7 | 12.2 | -0.2 | / | / | /
Cn1nnnc1Sc1ncnc2scc(-c3ccc(F)cc3)c12 | 37.5* | 102.4 | 6.7 | / | 0.1 | 2.0 | 50.0* | -17.8 | -12.3
CCOC(=O)CS(=O)(=O)c1nc(-c2ccc(F)cc2)cc(C(F)(F)F)n1 | 34.4* | 97.9 | -3.0 | 8.9 | 8.8 | 53.1* | 46.0* | 21.6* | 13.4 | HSP90 inh confirm=-1.6;FLuc counter=-5.2
CCOC(=O)N1CCN(C(=O)c2cc3c(s2)-c2ccccc2OC3)CC1 | 5.3 | 99.9 | -8.7 | -1.0 | 5.4 | 2.9 | / | / | /
CCOC(=O)c1c(N)sc(C(=O)Nc2ccccc2F)c1C | -0.6 | 70.6 | 45.3 | 36.8 | 36.0 | 4.6 | / | / | /
O=S(=O)(CC(CN1CCCCC1)N1CCCCC1)c1ccc2ccccc2c1 (centres undefined) | 35.4* | 104.4 | -11.3 | 10.3 | 2.1 | -2.3 | 15.4 | -3.2 | -50.1
